Source: paper PMC4929832 (Nature, 2016)

How the values were obtained:
PKC-ETA = PKC-ETA (Homo sapiens, UniProt P24723); assay: kinase panel; format: biochemical
H1975 cells = assay: Proliferation assay; format: cell-based
How it was run: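 Cells were maintained in 10% FBS/RPMI with penicillin/streptomycin and plated at 500 cells/well in 10% FBS RPMI. Serially diluted test compound was pin-transferred. Viability was read after 3 days by CellTiter-Glo luminescence and normalized to 0.1% DMSO-treated cells and empty wells. EC50 was obtained by non-linear regression curve fitting.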

[1] = test system: L858R/T790M/I941R EGFR Ba/F3 cells; assay: Ba/F3 cell proliferation; format: cell-based; conditions: Ba/F3 L858R/T790M/I941R versus L858R/T790M
How it was run: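 The I941R mutation was introduced into L858R/T790M EGFR by site-directed mutagenesis, and Ba/F3 stable clones were selected in puromycin (2 μg/ml). Cells were treated with the test compound for 72 h and growth was read by MTS assay. Points were run in six wells, with experiments repeated at least three times. Curves were fitted by non-linear regression to a sigmoidal dose response.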

LRRK2-G2019S = LRRK2-G2019S (Homo sapiens, UniProt Q5S007, G2019S); assay: kinase panel; format: biochemical
LTK = LTK (Homo sapiens, UniProt P29376); assay: kinase panel; format: biochemical
Sequence of LTK (P29376 17-864): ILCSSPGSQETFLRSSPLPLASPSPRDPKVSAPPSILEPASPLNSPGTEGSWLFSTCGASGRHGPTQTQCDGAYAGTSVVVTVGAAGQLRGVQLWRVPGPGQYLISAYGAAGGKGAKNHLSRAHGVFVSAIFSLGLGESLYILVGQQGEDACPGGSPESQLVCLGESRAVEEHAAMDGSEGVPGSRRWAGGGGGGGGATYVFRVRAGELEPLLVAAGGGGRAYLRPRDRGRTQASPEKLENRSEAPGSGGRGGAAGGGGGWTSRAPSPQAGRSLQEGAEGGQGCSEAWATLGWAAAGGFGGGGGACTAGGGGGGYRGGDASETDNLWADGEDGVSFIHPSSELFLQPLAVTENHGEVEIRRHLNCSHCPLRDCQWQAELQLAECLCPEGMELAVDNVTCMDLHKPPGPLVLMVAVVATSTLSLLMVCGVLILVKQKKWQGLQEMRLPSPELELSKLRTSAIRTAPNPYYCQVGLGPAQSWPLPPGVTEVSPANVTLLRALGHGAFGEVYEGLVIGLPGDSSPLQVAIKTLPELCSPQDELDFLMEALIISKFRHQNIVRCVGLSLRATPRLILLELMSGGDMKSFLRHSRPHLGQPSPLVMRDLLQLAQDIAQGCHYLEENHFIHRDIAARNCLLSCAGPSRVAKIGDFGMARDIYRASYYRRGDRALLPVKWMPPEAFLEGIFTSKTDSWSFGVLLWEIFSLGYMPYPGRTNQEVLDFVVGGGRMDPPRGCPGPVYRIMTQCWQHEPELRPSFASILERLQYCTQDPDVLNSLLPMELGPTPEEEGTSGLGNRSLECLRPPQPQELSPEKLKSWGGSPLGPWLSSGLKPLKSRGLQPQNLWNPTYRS

PRKG1 = PRKG1 (Homo sapiens, UniProt Q13976); assay: kinase panel; format: biochemical
RET = RET (Homo sapiens, UniProt P07949); assay: kinase panel; format: biochemical
MER = MER (Homo sapiens, UniProt Q12866); assay: kinase panel; format: biochemical
Sequence of MER (Q12866 21-999): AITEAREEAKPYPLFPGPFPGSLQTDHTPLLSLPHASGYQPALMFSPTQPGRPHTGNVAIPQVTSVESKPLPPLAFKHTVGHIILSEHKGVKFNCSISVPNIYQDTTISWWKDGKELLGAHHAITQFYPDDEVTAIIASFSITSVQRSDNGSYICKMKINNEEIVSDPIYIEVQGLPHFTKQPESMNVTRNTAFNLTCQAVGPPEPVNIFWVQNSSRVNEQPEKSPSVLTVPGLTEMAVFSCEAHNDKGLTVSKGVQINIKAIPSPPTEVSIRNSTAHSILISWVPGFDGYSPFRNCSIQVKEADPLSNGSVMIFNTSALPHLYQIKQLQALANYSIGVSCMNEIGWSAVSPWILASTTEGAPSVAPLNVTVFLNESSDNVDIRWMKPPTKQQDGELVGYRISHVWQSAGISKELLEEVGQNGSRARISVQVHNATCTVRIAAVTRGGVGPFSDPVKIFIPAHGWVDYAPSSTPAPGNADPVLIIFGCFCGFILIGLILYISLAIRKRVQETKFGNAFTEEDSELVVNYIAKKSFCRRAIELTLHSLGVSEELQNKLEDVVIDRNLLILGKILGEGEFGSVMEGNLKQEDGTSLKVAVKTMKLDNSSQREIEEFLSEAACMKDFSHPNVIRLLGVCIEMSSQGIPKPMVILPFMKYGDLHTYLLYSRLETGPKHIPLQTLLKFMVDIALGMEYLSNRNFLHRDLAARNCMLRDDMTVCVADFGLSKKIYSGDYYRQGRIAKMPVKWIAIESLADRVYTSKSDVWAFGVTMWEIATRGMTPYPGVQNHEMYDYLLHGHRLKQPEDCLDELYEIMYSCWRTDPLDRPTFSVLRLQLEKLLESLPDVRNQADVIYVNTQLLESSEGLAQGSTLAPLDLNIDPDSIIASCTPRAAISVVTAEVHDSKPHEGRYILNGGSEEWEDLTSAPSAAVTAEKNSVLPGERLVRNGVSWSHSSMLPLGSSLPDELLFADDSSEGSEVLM

CLK3 = CLK3 (Homo sapiens, UniProt P49761); assay: kinase panel; format: biochemical
CK2 = assay: kinase panel; format: biochemical; conditions: CK2, 1 μM
HASPIN = HASPIN (Homo sapiens, UniProt Q8TF76); assay: kinase panel; format: biochemical
Sequence of HASPIN (Q8TF76 whole entry): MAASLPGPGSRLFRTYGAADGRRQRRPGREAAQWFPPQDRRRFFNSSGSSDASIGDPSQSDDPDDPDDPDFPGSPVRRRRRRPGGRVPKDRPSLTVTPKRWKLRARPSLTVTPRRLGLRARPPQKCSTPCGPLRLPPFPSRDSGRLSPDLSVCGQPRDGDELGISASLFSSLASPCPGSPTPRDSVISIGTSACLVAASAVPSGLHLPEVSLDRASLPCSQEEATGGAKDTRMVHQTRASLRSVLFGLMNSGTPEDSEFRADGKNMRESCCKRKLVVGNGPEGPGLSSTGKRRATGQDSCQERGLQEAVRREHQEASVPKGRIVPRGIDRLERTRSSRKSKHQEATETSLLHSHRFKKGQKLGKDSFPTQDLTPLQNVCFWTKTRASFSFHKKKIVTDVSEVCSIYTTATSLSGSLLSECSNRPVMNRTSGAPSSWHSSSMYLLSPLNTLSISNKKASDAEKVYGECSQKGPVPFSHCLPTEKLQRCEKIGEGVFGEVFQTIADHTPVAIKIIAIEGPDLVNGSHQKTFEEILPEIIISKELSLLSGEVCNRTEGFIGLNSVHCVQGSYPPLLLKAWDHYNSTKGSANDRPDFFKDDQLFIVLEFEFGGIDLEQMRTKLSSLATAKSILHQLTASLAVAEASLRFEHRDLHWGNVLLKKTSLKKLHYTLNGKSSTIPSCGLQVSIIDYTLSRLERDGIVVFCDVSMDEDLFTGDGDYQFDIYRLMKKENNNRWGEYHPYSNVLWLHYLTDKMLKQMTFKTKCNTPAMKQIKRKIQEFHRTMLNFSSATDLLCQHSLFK

[2] = biological target: Beta 1 adrenergic receptor (Homo sapiens, UniProt P08588); assay: Beta 1 adrenergic receptor assay; format: binding
PRKD1 = PRKD1 (Homo sapiens, UniProt Q15139); assay: kinase panel; format: biochemical
TBK1 = TBK1 (Homo sapiens, UniProt Q9UHD2); assay: kinase panel; format: biochemical
MST2 = MST2 (Homo sapiens, UniProt Q13188); assay: kinase panel; format: biochemical
AURORA-C = AURORA-C (Homo sapiens, UniProt Q9UQB9); assay: kinase panel; format: biochemical
Sequence of AURORA-C (Q9UQB9 whole entry): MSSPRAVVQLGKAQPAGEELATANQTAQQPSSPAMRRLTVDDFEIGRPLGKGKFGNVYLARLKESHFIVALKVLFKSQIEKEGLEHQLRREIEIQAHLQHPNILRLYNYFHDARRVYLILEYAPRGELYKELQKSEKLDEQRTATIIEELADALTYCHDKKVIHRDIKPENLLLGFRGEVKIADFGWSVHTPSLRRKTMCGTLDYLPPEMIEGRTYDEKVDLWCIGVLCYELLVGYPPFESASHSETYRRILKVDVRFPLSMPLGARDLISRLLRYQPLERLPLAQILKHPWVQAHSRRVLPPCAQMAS

FES = FES (Homo sapiens, UniProt P07332); assay: kinase panel; format: biochemical
MELK = MELK (Homo sapiens, UniProt Q14680); assay: kinase panel; format: biochemical
ABL1 = ABL1 (Homo sapiens, UniProt P00519); assay: kinase panel; format: biochemical
PAK6 = PAK6 (Homo sapiens, UniProt Q9NQU5); assay: kinase panel; format: biochemical
CK1 = assay: kinase panel; format: biochemical; conditions: CK1, 1 μM
BTK = BTK (Homo sapiens, UniProt Q06187); assay: kinase panel; format: biochemical
TAOK2 = TAOK2 (Homo sapiens, UniProt Q9UL54); assay: kinase panel; format: biochemical
Sequence of TAOK2 (Q9UL54 whole entry): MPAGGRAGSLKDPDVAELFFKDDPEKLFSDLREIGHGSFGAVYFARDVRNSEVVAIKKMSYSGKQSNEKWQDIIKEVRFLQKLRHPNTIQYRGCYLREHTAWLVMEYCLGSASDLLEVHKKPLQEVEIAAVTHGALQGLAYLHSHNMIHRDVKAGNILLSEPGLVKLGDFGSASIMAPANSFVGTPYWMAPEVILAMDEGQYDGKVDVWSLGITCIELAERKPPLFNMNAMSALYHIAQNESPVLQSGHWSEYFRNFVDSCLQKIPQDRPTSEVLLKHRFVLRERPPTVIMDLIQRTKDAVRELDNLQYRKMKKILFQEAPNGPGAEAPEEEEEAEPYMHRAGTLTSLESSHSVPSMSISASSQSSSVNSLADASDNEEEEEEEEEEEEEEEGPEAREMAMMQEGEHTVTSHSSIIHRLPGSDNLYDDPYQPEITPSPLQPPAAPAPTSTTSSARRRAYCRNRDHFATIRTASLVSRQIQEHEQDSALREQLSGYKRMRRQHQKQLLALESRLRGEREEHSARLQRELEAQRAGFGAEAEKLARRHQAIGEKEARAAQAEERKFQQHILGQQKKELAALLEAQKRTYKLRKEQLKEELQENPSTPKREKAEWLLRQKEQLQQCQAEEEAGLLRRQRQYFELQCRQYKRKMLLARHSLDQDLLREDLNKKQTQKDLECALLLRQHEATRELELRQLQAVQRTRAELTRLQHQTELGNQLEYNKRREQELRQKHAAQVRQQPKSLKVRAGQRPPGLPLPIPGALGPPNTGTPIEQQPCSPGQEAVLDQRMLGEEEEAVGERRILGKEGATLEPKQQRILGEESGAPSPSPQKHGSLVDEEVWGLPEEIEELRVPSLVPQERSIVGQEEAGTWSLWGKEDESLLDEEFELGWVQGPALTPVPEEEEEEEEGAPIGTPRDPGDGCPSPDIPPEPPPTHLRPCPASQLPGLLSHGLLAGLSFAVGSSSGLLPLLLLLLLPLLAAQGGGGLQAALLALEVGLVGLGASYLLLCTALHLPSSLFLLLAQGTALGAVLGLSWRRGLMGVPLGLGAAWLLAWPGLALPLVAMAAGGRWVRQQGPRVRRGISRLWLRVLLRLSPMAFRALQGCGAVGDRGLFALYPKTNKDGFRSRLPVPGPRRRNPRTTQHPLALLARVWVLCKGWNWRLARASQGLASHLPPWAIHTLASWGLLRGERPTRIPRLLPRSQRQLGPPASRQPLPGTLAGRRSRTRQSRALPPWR

ALK2 = ALK2 (Homo sapiens, UniProt Q04771); assay: kinase panel; format: biochemical
PIM1 = PIM1 (Homo sapiens, UniProt P11309); assay: kinase panel; format: biochemical
Sequence of PIM1 (P11309 whole entry): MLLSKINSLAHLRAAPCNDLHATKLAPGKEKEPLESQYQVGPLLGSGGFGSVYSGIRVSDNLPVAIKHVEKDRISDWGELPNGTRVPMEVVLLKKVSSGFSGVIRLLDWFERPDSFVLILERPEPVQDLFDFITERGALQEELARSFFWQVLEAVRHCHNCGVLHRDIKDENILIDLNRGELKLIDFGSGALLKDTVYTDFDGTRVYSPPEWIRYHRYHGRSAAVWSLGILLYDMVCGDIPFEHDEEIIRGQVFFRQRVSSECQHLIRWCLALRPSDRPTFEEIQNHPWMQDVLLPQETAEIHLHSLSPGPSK

CDK2-CYCLINE = CDK2-CYCLINE (Homo sapiens, UniProt P24941); assay: kinase panel; format: biochemical
GRK5 = GRK5 (Homo sapiens, UniProt P34947); assay: kinase panel; format: biochemical
CDK5-P25 = CDK5-P25 (Homo sapiens, UniProt Q00535); assay: kinase panel; format: biochemical
P70S6K1 = P70S6K1 (Homo sapiens, UniProt P23443); assay: kinase panel; format: biochemical
CAMK2A = CAMK2A (Homo sapiens, UniProt Q9UQM7); assay: kinase panel; format: biochemical
MAPKAPK3 = MAPKAPK3 (Homo sapiens, UniProt Q16644); assay: kinase panel; format: biochemical
TIE2 = TIE2 (Homo sapiens, UniProt Q02763); assay: kinase panel; format: biochemical
DYRK1A = DYRK1A (Homo sapiens, UniProt Q13627); assay: kinase panel; format: biochemical
PAK4 = PAK4 (Homo sapiens, UniProt O96013); assay: kinase panel; format: biochemical
Sequence of PAK4 (O96013 whole entry): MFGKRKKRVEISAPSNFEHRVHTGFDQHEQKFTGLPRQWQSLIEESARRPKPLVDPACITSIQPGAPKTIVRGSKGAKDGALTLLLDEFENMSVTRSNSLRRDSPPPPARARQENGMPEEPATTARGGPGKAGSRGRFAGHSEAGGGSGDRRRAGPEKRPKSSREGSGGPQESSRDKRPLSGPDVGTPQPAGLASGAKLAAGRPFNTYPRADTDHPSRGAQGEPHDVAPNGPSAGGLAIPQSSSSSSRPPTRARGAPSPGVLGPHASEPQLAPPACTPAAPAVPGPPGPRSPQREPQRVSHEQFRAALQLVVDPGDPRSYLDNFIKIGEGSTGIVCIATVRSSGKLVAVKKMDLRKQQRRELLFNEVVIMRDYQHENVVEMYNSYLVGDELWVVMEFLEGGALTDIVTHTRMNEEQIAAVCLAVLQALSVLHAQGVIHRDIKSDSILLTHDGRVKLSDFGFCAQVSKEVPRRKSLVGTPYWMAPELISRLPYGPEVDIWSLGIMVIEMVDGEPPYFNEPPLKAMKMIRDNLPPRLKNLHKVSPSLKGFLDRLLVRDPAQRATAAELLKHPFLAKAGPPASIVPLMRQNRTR

PI3K-BETA = PI3K-BETA (Homo sapiens, UniProt P42338); assay: kinase panel; format: biochemical
HIPK3 = HIPK3 (Homo sapiens, UniProt Q9H422); assay: kinase panel; format: biochemical
FLT-1 = FLT-1 (Homo sapiens, UniProt P17948); assay: kinase panel; format: biochemical
P38-DELTA = P38-DELTA (Homo sapiens, UniProt O15264); assay: kinase panel; format: biochemical

Structure (SMILES): O=C(Nc1nccs1)C(c1cc(F)ccc1O)N1Cc2ccccc2C1=O (stereo not drawn) [EAI045, 2-(5-fluoro-2-hydroxyphenyl)-2-(1-oxo-2,3-dihydro-1H-isoindol-2-yl)-N-(1,3-thiazol-2-yl)acetamide]
- inhibition at 1 µM (PKC-ETA): 0%
- anti-proliferative effect (H1975 cells; H1975, concentrations as high as 10 μM): no anti-proliferative effect
- EC50 (H1975 cells; Homo sapiens, NCI-H1975, 72 h, read-out: EC50 Proliferation): > 10 µM
- sensitivity of proliferation to the allosteric inhibitor [1]: dramatically more sensitive
- inhibition at 1 µM (LRRK2-G2019S): 0%
- inhibition at 1 µM (LTK): 1%
- inhibition at 1 µM (PRKG1): 0%
- inhibition at 1 µM (RET): 0%
- inhibition at 1 µM (MER): 8%
- inhibition at 1 µM (CLK3): 0%
- % inhibition (CK2): 0%
- inhibition at 1 µM (HASPIN): 1%
- IC50 [2]: > 30 µM
- inhibition at 1 µM (PRKD1): 0%
- inhibition at 1 µM (TBK1): 3%
- inhibition at 1 µM (MST2): 0%
- inhibition at 1 µM (AURORA-C): 0%
- inhibition at 1 µM (FES): 2%
- inhibition at 1 µM (MELK): 0%
- inhibition at 1 µM (ABL1): 1%
- inhibition at 1 µM (PAK6): 0%
- % inhibition (CK1): 0%
- inhibition at 1 µM (BTK): 0%
- inhibition at 1 µM (TAOK2): 0%
- inhibition at 1 µM (ALK2): 0%
- inhibition at 1 µM (PIM1): 0%
- inhibition at 1 µM (CDK2-CYCLINE): 0%
- inhibition at 1 µM (GRK5): 0%
- inhibition at 1 µM (CDK5-P25): 0%
- inhibition at 1 µM (P70S6K1): 0%
- inhibition at 1 µM (CAMK2A): 2%
- inhibition at 1 µM (MAPKAPK3): 0%
- inhibition at 1 µM (TIE2): 0%
- inhibition at 1 µM (DYRK1A): 0%
- inhibition at 1 µM (PAK4): 0%
- inhibition at 1 µM (PI3K-BETA): 0%
- inhibition at 1 µM (HIPK3): 0%
- inhibition at 1 µM (FLT-1): 8%
- inhibition at 1 µM (P38-DELTA): 0%
